Most compounds without a hit are left out; they make up all but 2.2% or so of the library.
dFosB act-1: enhances mouse delta FosB homodimer DNA binding | P13346 | purified delta FosB, TAMRA-CDK5 oligo fluorescence polarization; percent of positive-control signal above neutral wells | activation, % at 25 µM | hit rate 0.99% among 340,000 | AID 493131;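 active = mean activation above about 17%, with every replicate also reaching it, limit read from the data, passing the limit was not always enough; inconclusive = only one of the two conditions met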
Target sequence (P13346 whole entry, looked up): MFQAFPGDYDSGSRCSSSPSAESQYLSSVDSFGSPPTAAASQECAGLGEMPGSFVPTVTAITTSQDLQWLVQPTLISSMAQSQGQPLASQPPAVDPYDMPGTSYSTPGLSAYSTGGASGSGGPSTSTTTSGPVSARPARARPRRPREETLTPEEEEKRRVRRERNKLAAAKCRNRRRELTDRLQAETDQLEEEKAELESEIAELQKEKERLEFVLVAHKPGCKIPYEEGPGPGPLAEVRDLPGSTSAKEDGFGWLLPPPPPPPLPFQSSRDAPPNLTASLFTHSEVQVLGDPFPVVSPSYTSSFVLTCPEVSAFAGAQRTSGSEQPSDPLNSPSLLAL
Dyrk1A ADPGlo: blocks rat Dyrk1A kinase activity; AID 504441; ADP-Glo luminescence, NFATc1 peptide; inhibition, % at 12.5 µM; Q63470; hit rate 0.43% among 310,000; in the data active = inhibition above about 50%;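 also: plate controls were vehicle with enzyme for no effect and no enzyme for full effect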
CAL PDZ FP-1: CAL PDZ (human) peptide binding inhibition; Q9HD26; purified CAL PDZ, TMR-peptide fluorescence polarization, 1 h; inhibition, % at 24.9 µM; hit rate 0.92% among 300,000;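 active = mean inhibition of at least 30% with at least half of replicates also reaching 30%; inconclusive = no clear call, values can overlap the other calls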;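 also: 0% = DMSO neutral control and 100% = excess unlabeled competitor peptide PRC23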
CDK5 inh: CDK5/p35 (human) kinase inhibition; Recombinant CDK5/p35, ADP-Glo luminescence, 60 min; Q00535+Q15078; hit rate 0.01% among 330,000; inhibition, % at 10 µM;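 active = highest replicate inhibition of at least 50% and at least 75% of replicates reaching 50%; inconclusive = only one of the two criteria met; inactive = both criteria failed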;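 also: plate controls were DMSO neutral control for no effect and GW8510 at 10 µM for full effect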
Rtt109 HAT inh: blocks Candida albicans Rtt109/Vps75 acetyltransferase activity. Q5AAJ8. purified Rtt109/Vps75, ThioGlo CoA-SH fluorescence, 4 h. inhibition, % at 34.9 µM. hit rate 0.16% among 330,000. AID 540336;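 active = inhibition of at least 50% in every replicate; inconclusive = best replicate reaches 50% inhibition but some replicates fall short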
Target sequence (Q5AAJ8 whole entry, looked up): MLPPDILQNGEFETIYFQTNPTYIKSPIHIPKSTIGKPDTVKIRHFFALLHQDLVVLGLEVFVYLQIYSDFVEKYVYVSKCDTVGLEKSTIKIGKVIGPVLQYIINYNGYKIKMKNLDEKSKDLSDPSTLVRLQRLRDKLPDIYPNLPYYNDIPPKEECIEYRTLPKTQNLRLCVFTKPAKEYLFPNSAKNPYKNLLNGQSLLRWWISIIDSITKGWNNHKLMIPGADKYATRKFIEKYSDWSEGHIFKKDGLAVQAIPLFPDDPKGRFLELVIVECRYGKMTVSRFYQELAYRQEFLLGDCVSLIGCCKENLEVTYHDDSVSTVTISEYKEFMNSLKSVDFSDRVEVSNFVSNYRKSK
CAL PDZ FP-2: inhibitors of human CAL PDZ peptide binding; purified CAL PDZ, TMR-peptide fluorescence polarization, 1 h; inhibition, % at 20 µM; hit rate 0.02% among 330,000; AID 504414;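 active = highest replicate inhibition of at least 40%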;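 also: plate controls were DMSO neutral control wells for no effect and unlabeled competitor peptide control wells for full effect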
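System: purified tagged CAL PDZ domain construct (CerCALP). Schedule: 1 h incubation at room temperature before polarization reading. Medium: 25 mM sodium phosphate pH 7.4, 150 mM NaCl, TCEP, IgG, Thesit. Read-out: percent inhibition from loss of millipolarization. Measured by: FP readout, S and P plane fluorescence. Probe or stimulus: fluorescent TMR peptide probe.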
dFosB act-2: enhances mouse delta FosB homodimer binding to DNA. shares compounds with dFosB act-1. purified delta FosB, TAMRA-CDK5 oligo fluorescence polarization; normalised: neutral wells 0, positive control 100. activation, % at 24.9 µM. 2,400 tested, under 10 active. AID 588690;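 active = highest replicate activation at or above 34% and every replicate reaching that threshold; inconclusive = meets only one of the two criteria; inactive = meets neither criterion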;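 also: higher polarization means more probe DNA bound by delta FosB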
Active calls of the source: *; u = inconclusive; x = no result given; ! = not confirmed by another sample.

SMILES | dFosB act-1 | Dyrk1A ADPGlo | CAL PDZ FP-1 | CDK5 inh | Rtt109 HAT inh | CAL PDZ FP-2 | dFosB act-2
OCCCCCN=c1cc(-c2ccccc2)oc2ccc(Cl)cc12 | 21* | 3 | -3 | 2 | 7 | -1 | 4
CC(=O)NCCC(=O)Nc1cc(S(=O)(=O)N2CCCCC2)ccc1Oc1ccccc1 | -3 | x | x | -3 | 11 | 0 | x
O=C(N/N=C/c1cccc(OC2CSC2)c1)c1ccccc1O | 29* | 3 | -2 | 0 | 8 | 0 | -1
COc1ccc(NC(=O)C(C)Oc2ccc(/C(C)=N\O)cc2)cc1 (stereo not given) | -6 | 1 | 1 | -3 | -4 | -2 | x
Cn1c(=O)[nH]c(=O)c2c1nc(NCc1ccccc1)n2Cc1ccc(F)cc1 | 0 | -3 | -3 | 0 | 1 | 1 | x
CCN(CC)CCn1c2ccccc2c2cnc(N)c(C#N)c21 | 62* | 22 | -1 | 1 | 0 | 0 | -1
Cc1nc(-c2ccc(NC(=O)c3ccc(Br)o3)cc2)cs1 | 26* | 10 | x | 2 | -1 | -2 | 0
CN(C)CCN1C(=O)NC(C)(c2ccc([N+](=O)[O-])cc2)C1=O (stereo not given) | 7 | -1 | x | 0 | -1 | -1 | x
COc1ccccc1NS(=O)(=O)c1ccc(C)c(C(=O)NCC(c2cccs2)N2CCOCC2)c1 (stereo not given) | -4 | x | -7 | 1 | 19 | 0 | x
Cc1c(Cc2ccc3c(c2)OCO3)sc(NC(=O)c2ccccc2)c1C(N)=O | 39* | -7 | x | 0 | -8 | 0 | 2
CCN(c1ccccc1)S(=O)(=O)c1ccc(N2CCN(c3ccccc3O)CC2)nc1 | -1 | x | 5 | 0 | 1 | 0 | x
Cc1ccccc1NC(=O)Cn1nnc2c(cnn2-c2ccc(F)cc2)c1=O | 18* | x | -1 | -1 | 2 | -2 | 4
COc1ccc(Cn2c(=O)[nH]c3cc(C(=O)NCc4ccc5c(c4)OCO5)ccc3c2=O)cc1 | -4 | -3 | -4 | 0 | -4 | -7 | x
Cc1ccc2nc(N(CCN(C)C)C(=O)c3ccc4ccccc4c3)sc2c1 | 26* | 0 | -3 | -1 | 10 | -3 | 6
O=C(NCC1OCCc2ccccc21)c1ccc(NC(=O)c2ccc(Cl)cc2Cl)cc1 (stereo not given) | 45* | 5 | -1 | -1 | -7 | -3 | 5
COc1ccc(C(=O)N2C(=O)c3ccc(N)cc3C2=O)cc1 | 49* | -1 | -6 | 0 | -16 | -1 | 4
CCc1ccc(N(C(=O)CNC(=O)c2ccco2)C(C(=O)NCC2CCCO2)c2ccccc2)cc1 (stereo not given) | 2 | -1 | 0 | 1 | -6 | -1 | x
Cn1cc(/C=C(\C#N)C(=O)Nc2cccc([N+](=O)[O-])c2)c2ccccc21 | 45* | -5 | x | 0 | 0 | 0 | 4
Cc1ccc(CNC(=O)c2ccc(NC(=O)CCS(=O)(=O)c3cccs3)cc2)cc1 | 20* | -1 | -1 | 0 | 7 | 0 | 3
O=C(CSc1nccc(-c2cccs2)n1)Nc1ccc(Cl)cc1 | -8 | x | x | -2 | -7 | -3 | x
C/C(CCc1ccccc1)=N\NC(=O)C(=O)Nc1cccc(Cl)c1 | -6 | 2 | 1 | 2 | -2 | -2 | x
COc1ccc(CNC(=O)Cn2nc(-c3ccc4c(c3)OCCO4)ccc2=O)cc1 | -1 | 14 | -3 | 0 | -6 | -1 | x
CCOC(=O)c1c(C)[nH]c(C(=O)OCC(=O)Nc2cc(Cl)ccc2OC)c1C | -1 | 0 | x | 5 | -5 | -3 | x
Cc1onc(-c2ccccc2Cl)c1C(=O)Nc1cccc(S(=O)(=O)NC2=NCCC2)c1 | -3 | -9 | x | -1 | -6 | 0 | x
COc1ccccc1CNS(=O)(=O)c1ccc2c(c1)CC(C)N2C(=O)C1CCC1 (stereo not given) | -21 | 4 | -1 | 0 | -7 | -3 | x
SMILES | dFosB act-1 | Dyrk1A ADPGlo | CAL PDZ FP-1 | CDK5 inh | Rtt109 HAT inh | CAL PDZ FP-2 | dFosB act-2
COC(=O)c1ccc2c(=O)n(Cc3ccco3)c(SCC(=O)Nc3cc(C)on3)nc2c1 | 25* | -4 | -1 | 0 | 2 | -2 | 0
Cc1cc(NC(=O)CSc2nnnn2-c2ccc(C)c(C)c2)no1 | -7 | -3 | 3 | 0 | -1 | 0 | x
C/C(=N/O)c1ccc2c(c1)OCCOCCOc1cc(/C(C)=N/O)ccc1OCCOCCO2 | 21* | -3 | 9 | -1 | 11 | -2 | 5
CN(Cc1nc2ccccc2c(=O)[nH]1)C(=O)c1cc2c(s1)CCCCC2 | -9 | -3 | -5 | -5 | 1 | -1 | x
COC(=O)c1ccc2c(=O)n(Cc3ccc(C(=O)NCCCN4CCOCC4)cc3)c(=S)[nH]c2c1 | 29* | -1 | 6 | 3 | 18 | -1 | 5
O=C(Cn1cnc2c(oc3nc4c(cc32)CCCC4)c1=O)Nc1cccc(Cl)c1 | 20* | x | -3 | x | -16 | -3 | -1
Cc1cccc(C(=O)OCC(=O)c2ccc3c(c2)NC(=O)CO3)c1 | -9 | -6 | -6 | 1 | -1 | -1 | x
O=C(NCC1CCCO1)C1CCN(C2CCN(Cc3ccco3)CC2)CC1 (stereo not given) | 2 | 5 | -3 | 0 | x | -3 | x
CCCCNC(=S)N/N=C/c1ccc(OCC(=O)Nc2c(C)cc(C)cc2C)c(OC)c1 | 22* | -1 | -1 | -1 | -16 | -1 | -1
Cc1c(C#N)c2ccccc2n1CC(=O)NC(C)c1ccccc1 (stereo not given) | -9 | 13 | -4 | -1 | 23 | -2 | x
NC(=O)CSc1nc2cc(S(=O)(=O)N3CCOCC3)ccc2o1 | 1 | x | 0 | 1 | -1 | 0 | x
Cc1nnc2sc(SCC(=O)Nc3nccs3)nn2c1=O | -3 | 11 | -4 | -3 | -19 | -2 | x
C=CCn1c(SCC(=O)Nc2ncc(Cc3ccc(Br)cc3)s2)nnc1-c1ccncc1 | 37* | 6 | -2 | -4 | -6 | -1 | 5
O=C(COC(=O)c1cc(S(=O)(=O)Nc2ccccc2Cl)ccc1O)Nc1nc2ccccc2s1 | 32* | x | -10 | -2 | -13 | -1 | 7
O=C(c1ccc(OCC2CCCO2)cc1)N1CCN(c2ccccc2)CC1 (stereo not given) | -8 | 9 | 1 | 0 | 11 | 0 | x
O=C1Nc2cc(C(=O)NCCCN3CCOCC3)ccc2S/C1=C/c1cccc(Cl)c1 | -6 | 6 | -3 | -2 | -5 | -2 | x
COc1ccc(/C=N/NC(=O)c2ccc(COc3ccccc3Cl)o2)cc1 | 28* | -2 | 1 | 0 | -8 | -3 | 8
S=C(Nc1ccc(Cl)cc1)c1nc2ccccc2[nH]1 | 29* | 1 | -6 | 1 | -1 | -1 | 1
COc1ccc(-c2ccc(=O)n(CC(=O)Nc3ccc4c(c3)OCCO4)n2)cc1 | 22* | 3 | -4 | 0 | 3 | 18 | -3
